Experiments:
Rattus norvegicus [1] = experiment: The total 72 hr urinary excretion of unchanged compound reported as log (percent X 10) of the administered dose; details: in vivo
[2] = The amount of unchanged compound detected in urine collected at 0-18 hr after treatment; details: rat
Rattus norvegicus [3] = experiment: The total 18 hr urinary excretion of unchanged compound reported as log (percent X 10) of the administered dose; details: in vivo
[4] = The amount of unchanged compound in urine collected at 0-72 h after treatment; details: rat
Rattus norvegicus [5] = experiment: The total 36 hr urinary excretion of unchanged compound reported as log (percent X 10) of the administered dose; details: in vivo
[6] = The amount of unchanged compound in urine collected at 0-54 hr after treatment; details: rat
Rattus norvegicus [7] = experiment: The total 54 h urinary excretion of unchanged compound reported as log (percent X 10) of the administered dose; details: in vivo
[8] = The amount of unchanged compound in urine collected at 0-36 hr after treatment; details: rat
[9] = Partition coefficient (logP); details: octanol/water
[10] = octanol/water
Rattus norvegicus [11] = experiment: The total 18 hr urinary excretion of the unchanged form of compound in urine was reported as log (percent X 10) of the administered dose by HPLC technique; type: ADME, organism-based; details: in vivo
Outline: (§1)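 Female Sprague-Dawley rats (200 ± 20 g) on chow diet, three per compound, dosed ip in Me2SO (50 μmol mL⁻¹ kg⁻¹). Urine pooled over 0-18 h. One mL urine was spiked with internal standard and extracted, the residue was taken up in 200 μL methanol, and 10-20 μL was injected for HPLC of the unchanged drug. Values expressed as log (percent × 10) of dose.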

[12] = (§2) The amount of the unchanged form of compound detected in the urine samples collected at 0-18 hr after the treatment by HPLC technique; type: ADME, organism-based; details: rat, read-out: Amount excreted; outline: as §1
[13] = The octanol/water partition coefficient was determined; type: physicochemical; details: read-out: Log K
Outline: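 Classical shake-flask octanol/water partitioning with 1 M ammonium chloride buffer, pH 9.0, as the aqueous phase. For one compound the aqueous phase was 0.14 M sodium acetate-barbital buffer, pH 3.6. Concentrations in the octanol and/or aqueous layer were read by UV spectrophotometry.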

Rattus norvegicus [14] = species: Rattus norvegicus; experiment: as §2; type: functional; outline: as §1
Rattus norvegicus [15] = species: Rattus norvegicus; details: in vivo, 18 h
in vivo = details: rat, urine

| Log BR (Rattus norvegicus [1]) | dose excreted [2] | Log BR (Rattus norvegicus [3]) | dose excreted [4] | Log BR (Rattus norvegicus [5]) | dose excreted [6] | Log BR (Rattus norvegicus [7]) | dose excreted [8] | logP [9] | Log k' [10] | log(10 × % of dose excreted unchanged in urine) (Rattus norvegicus [11]) | dose excreted [12] | logP [13] | Log BR (Rattus norvegicus [15]) | dose excreted (in vivo) | Compound | Amount excreted (Rattus norvegicus [14]) |
| --- | --- | --- | --- | --- | --- | --- | --- | --- | --- | --- | --- | --- | --- | --- | --- | --- |
| 2.81 | 32.6% | 2.513 | 64.9% | 2.754 | 60.6% | 2.782 | 56.8% | -0.03 | -0.11 |  |  |  |  |  | Cn1c([N+](=O)[O-])cnc1CO |  |
| 2.337 | 2.5% | 1.4 | 21.7% | 2.28 | 21.7% | 2.337 | 19% | -1 | -0.199 |  |  |  |  |  | Cn1c([N+](=O)[O-])cnc1/C=C(\Oc1ccccc1)C(=O)O |  |
| 2.477 | 10.6% | 2.025 | 29.9% | 2.477 | 29.9% | 2.477 | 29.9% | -0.69 | -0.067 | 2.023 | 10.4% |  |  |  | Cn1c([N+](=O)[O-])cnc1C=O |  |
| 2.113 | 4.1% | 1.613 | 12.9% | 2.113 | 12.9% | 2.113 | 12.9% | 1 | 0.455 |  |  |  |  |  | Cn1c([N+](=O)[O-])cnc1C1CC1 |  |
| 2.202 | 13.8% | 2.142 | 16% | 2.202 | 16% | 2.202 | 16% | 0.85 | 0.423 | 2.054 | 11.3% |  |  |  | Cn1c([N+](=O)[O-])cnc1/C=C/c1ccnc(N)n1 [AZANIDAZOLE] |  |
| 1.529 |  | 1.529 | 3.4% | 1.529 | 3.4% | 1.529 | 3.4% | 2.03 | 0.659 |  |  |  |  |  | O=[N+]([O-])c1cnc(/C=C/c2ccc3c(c2)OCO3)n1CCO |  |
| 2.692 | 30.5% | 2.484 | 49.2% | 2.692 | 49.2% | 2.692 | 49.2% | -0.1 | -0.067 | 2.407 | 25% |  |  |  | Cc1ncc([N+](=O)[O-])n1CCO [METRONIDAZOLE] |  |
| 2.701 | 37.1% | 2.569 | 42.1% | 2.59 | 42.1% | 2.701 | 38.9% | -0.3 | -0.115 | 2.549 | 35.4% |  |  |  | Cc1ncc([N+](=O)[O-])n1CC(=O)Nc1ncccn1 |  |
| 1.96 | 4.3% | 1.633 | 9.1% | 1.96 | 9.1% | 1.96 | 9.1% | 1.06 | 0.45 | 1.398 | 2.5% |  |  |  | CC(C)c1ncc([N+](=O)[O-])n1C [IPRONIDAZOLE] |  |

Further lines, the compound ahead of its results:

| Compound | Log BR (Rattus norvegicus [1]) | dose excreted [2] | Log BR (Rattus norvegicus [3]) | dose excreted [4] | Log BR (Rattus norvegicus [5]) | dose excreted [6] | Log BR (Rattus norvegicus [7]) | dose excreted [8] | logP [9] | Log k' [10] | log(10 × % of dose excreted unchanged in urine) (Rattus norvegicus [11]) | dose excreted [12] | logP [13] | Log BR (Rattus norvegicus [15]) | dose excreted (in vivo) | Amount excreted (Rattus norvegicus [14]) |
| --- | --- | --- | --- | --- | --- | --- | --- | --- | --- | --- | --- | --- | --- | --- | --- | --- |
| Cc1ncc([N+](=O)[O-])n1CC(O)CO (centres undefined) | 2.822 | 14.3% | 2.155 | 66.4% | 2.808 | 66.4% | 2.822 | 64.3% |  | -0.199 |  |  | -0.63 |  |  |  |
| Nc1ncc(S(=O)(=O)c2ccc([N+](=O)[O-])cc2)s1 | 2.811 | 48.6% | 2.687 | 64.7% | 2.811 | 64.7% | 2.811 | 64.7% | -0.43 | -0.049 |  |  |  |  |  |  |
| CCC(CC)C(O)Cn1c([N+](=O)[O-])cnc1C (centres undefined) | 2.713 | 36.4% | 2.561 | 51.7% | 2.713 | 51.7% | 2.713 | 51.7% | -0.08 | 0.058 |  |  |  |  |  |  |
| COC(=S)NCCn1c([N+](=O)[O-])cnc1C [CARNIDAZOLE] | 2.364 | 6.7% | 1.826 | 23.1% | 2.33 | 23.1% | 2.364 | 21.5% | 0.9 | 0.465 | 1.819 | 6.5% |  |  |  |  |
| Cc1ncc([N+](=O)[O-])n1CC(=O)N1CCN(C(=O)Cn2c([N+](=O)[O-])cnc2C)CC1 | 2.27 | 14.3% | 2.155 | 18.6% | 2.27 | 18.6% | 2.27 | 18.6% |  | 0.028 |  |  |  |  |  |  |
| O=C1NCCN1c1ncc([N+](=O)[O-])s1 [NIRIDAZOLE] | 1.861 | 4.6% | 1.663 | 7.3% | 1.861 | 7.3% | 1.861 | 7.3% | 0.92 | 0.363 |  |  |  |  |  |  |
| Cc1ncc([N+](=O)[O-])n1CC(O)CCl (centres undefined) [ORNIDAZOLE] | 2.625 | 13.2% | 2.121 | 42.1% | 2.471 | 36.9% | 2.567 | 29.6% |  |  | 2.068 | 11.7% |  |  |  |  |
| CCS(=O)(=O)CCn1c([N+](=O)[O-])cnc1C [TINIDAZOLE] | 2.822 | 29.4% | 2.468 | 66.3% | 2.822 | 66.3% | 2.822 | 66.3% | -0.36 | -0.125 | 2.436 | 27.3% |  |  |  |  |
| CN1CCN(Cc2ncc([N+](=O)[O-])n2C)CC1 | 2.658 | 41.7% | 2.62 | 45.5% | 2.658 | 45.5% | 2.658 | 45.5% | -0.33 | 0.014 |  |  |  |  |  |  |
| Cc1ncc([N+](=O)[O-])n1CCS(C)(=O)=O | 2.448 | 25.2% | 2.401 | 28% | 2.446 | 28% | 2.448 | 27.9% | -0.35 | -0.097 | 2.394 |  |  |  |  | 24.8% |
| O=[N+]([O-])c1cncn1CCN1CCOCC1 [NIMORAZOLE] | 2.719 | 43.6% | 2.639 | 52.4% | 2.719 | 52.4% | 2.719 | 52.4% |  | 0.188 |  |  |  |  |  |  |
| Cc1ncc([N+](=O)[O-])n1CC(O)Cn1c([N+](=O)[O-])cnc1C | 2.358 | 18.2% | 2.26 | 22.8% | 2.358 | 22.8% | 2.358 | 22.8% | 0.31 | 0.199 |  |  |  | 2.196 | 15.7% |  |
| CCN(CC)CCOCCn1c([N+](=O)[O-])cnc1C | 2.455 | 23.4% | 2.369 | 28.5% | 2.455 | 28.5% | 2.455 | 28.5% | -0.38 | 0.021 |  |  |  |  |  |  |
| O=[N+]([O-])c1c[nH]cn1 | 2.664 | 33.8% | 2.529 | 46.1% | 2.601 | 46.1% | 2.664 | 39.9% |  | 0 |  |  |  |  |  |  |

Reference: ChEMBL document CHEMBL1123508, “Relationship between lipophilic character and urinary excretion of nitroimidazoles and nitrothiazoles in rats” (J Med Chem, 1986)
